# SENP1 inh: human SENP1 catalytic domain inhibitors, primary screen, biochemical, FRET, uHTS; recombinant SENP1 catalytic domain, CyPet-SUMO1-YPet FRET cleavage; inhibition, % at 10 µM; hit rate 0.21% among 360,000; Sentrin-specific protease 1 (Homo sapiens), Q9P0U3; AID 624204, 2012;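 active = inhibition at least 30% at 10 µM, raw YFP signal under a set limit, fluorescence ratio 0.5 to 1.5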;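 note: 0% = enzyme with DMSO and 100% = no enzyme wells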
# Target sequence (Q9P0U3 419-644 limits assumed): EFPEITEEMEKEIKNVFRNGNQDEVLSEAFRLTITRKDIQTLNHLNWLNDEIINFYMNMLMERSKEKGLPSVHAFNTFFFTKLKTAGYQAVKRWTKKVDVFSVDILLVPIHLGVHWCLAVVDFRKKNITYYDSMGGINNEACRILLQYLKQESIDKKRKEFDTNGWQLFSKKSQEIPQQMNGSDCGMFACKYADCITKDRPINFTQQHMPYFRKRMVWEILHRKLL
#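 Test system: recombinant human SENP1 catalytic domain, His6-tagged / Medium: pH 8 Tris buffer with EDTA, NaCl, BME, BSA, NP40, catalase / Also added: SUMO1 FRET substrate flanked by Cypet and Ypet, 25 nM / Times: 50 min reaction at room temperature / Signal: FRET, CFP and YFP emission / Control set: no-enzyme low control and enzyme-plus-DMSO high control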
# SENP8 block-1: human SENP8 protease inhibitors, primary screen, biochemical, fluorescence, Nedd8 protein substrate, uHTS. Sentrin-specific protease 8 (Homo sapiens), Q96LD8. recombinant SENP8. inhibition, % at 20 µM. hit rate 0.64% among 360,000. AID 602440, 2012; in the data active = inhibition mostly above about 40%, no sharp cut-off; inactive = mostly below about 27%
# SENP7 inh: SENP7 protease inhibitors, primary screen, biochemical, luminescence, uHTS; AID 434973, 2010; Sentrin-specific protease 7 (Homo sapiens), Q9BQF6; recombinant SENP7, Z-RLRGG-aminoluciferin luminescence, 40 min; hit rate 1.5% among 330,000; inhibition, % at 5 µM;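 active = inhibition above about 50% at the single test dose, limit read from the data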;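 note: plate controls were DMSO with enzyme for no effect and no enzyme buffer wells for full effect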
# HSP90 refold inh: HSP90 inhibitors, primary screen, cell lysate, luminescence; hit rate 0.91% among 290,000; inhibition, % at 5.6 µM; Rabbit reticulocyte lysate, luciferase refolding luminescence, 3 h; AID 1789, 2009;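 active = inhibition above the screen-wide mean plus 3 SD, computed separately per campaign, cut at about 16% in these data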;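 note: 0% = DMSO wells and 100% = 60 µM geldanamycin wells; inhibitors lower the luminescence because luciferase stays unfolded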
# SENP6 inh: SENP6 protease inhibitors, primary screen, biochemical, luminescence, uHTS | inhibition, % at 10 µM | Recombinant SENP6 catalytic domain, aminoluciferin luminescence | hit rate 1.8% among 330,000 | Sentrin-specific protease 6 (Homo sapiens), Q9GZR1;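 active = inhibition above about 50% at the single tested dose, limit read from the data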;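 note: plate controls were DMSO wells with enzyme for no effect and DMSO wells lacking enzyme for full effect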
# Target sequence (Q9GZR1 628-1112 limits assumed): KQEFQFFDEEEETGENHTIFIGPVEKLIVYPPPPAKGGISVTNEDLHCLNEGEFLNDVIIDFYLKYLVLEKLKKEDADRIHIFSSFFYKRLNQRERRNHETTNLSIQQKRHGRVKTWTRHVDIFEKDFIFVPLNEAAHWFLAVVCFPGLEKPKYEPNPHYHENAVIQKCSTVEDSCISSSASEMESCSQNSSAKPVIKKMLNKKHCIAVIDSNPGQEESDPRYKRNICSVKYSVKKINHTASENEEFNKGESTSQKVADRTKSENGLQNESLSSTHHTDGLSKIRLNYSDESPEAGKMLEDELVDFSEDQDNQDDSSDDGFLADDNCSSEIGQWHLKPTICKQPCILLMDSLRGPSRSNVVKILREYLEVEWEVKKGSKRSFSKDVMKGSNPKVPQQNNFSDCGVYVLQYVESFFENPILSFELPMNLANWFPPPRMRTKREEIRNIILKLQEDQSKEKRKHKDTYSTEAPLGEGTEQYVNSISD
# SENP8 block-2: SENP8 protease inhibitors, primary screen, biochemical, luminescence. Sentrin-specific protease 8 (Homo sapiens), Q96LD8. purified SENP8, Z-RLRGG-aminoluciferin cleavage. inhibition, % at 10 µM. hit rate 1.2% among 330,000; in the data active = inhibition above about 50%
# SENP8 conf: human SENP8 protease inhibitors, confirmation, biochemical, Nedd8 protein substrate, single concentration; shares compounds with SENP8 block-1; purified SENP8, Nedd8-AMC/pro-Nedd8 cleavage fluorescence, 30 min; inhibition, % at 25 µM; hit rate 15% among 1,400; AID 624319, 2012; in the data active = inhibition mostly above about 39%, no sharp cut-off; inactive = mostly below about 34%
# The depositor's hits bear a star; x = no result shown. Only some compounds are listed: those with a hit (about 2.9% of all), similar ones and a draw of the others.
SMILES,SENP1 inh,SENP8 block-1,SENP7 inh,HSP90 refold inh,SENP6 inh,SENP8 block-2,SENP8 conf
O=C(N/N=C/c1ccc([N+](=O)[O-])o1)c1ccccc1-n1cccc1,-2.4,42.3*,1.6,-0.5,2.3,3.0,21.1
C(=C\c1ccccc1)/C=N/Nc1nncc(-c2ccccc2)n1,x,x,5.6,-3.2,-16.6,-17.3,x
O=C1c2c(O)cc(O)cc2O[C@H](c2ccc(O)cc2)[C@H]1O,1.4,61.7*,1.4,x,-12.6,-15.9,20.8
O=C(CNc1cccc([N+](=O)[O-])c1)N/N=C/c1ccc([N+](=O)[O-])o1,-2.8,40.1*,4.3,2.5,1.8,8.3,22.5
O=C(COc1ccc([N+](=O)[O-])cc1)NNC(=O)Nc1cccc(F)c1,0.9,14.7,6.1,3.4,-6.0,-7.4,x
COc1cccc(-c2nc(-c3cccc(C)c3)nc3cc(Cl)ccc23)c1,3.9,12.5,x,x,x,x,x
Cc1ccc(C(=O)Nc2ccc(O)cc2C(=O)O)cc1C,1.5,17.9,24.2,1.3,46.1,24.5,x
COc1cc(OC)cc(C(=O)NNC(=O)CCC(=O)c2cc(C)sc2C)c1,1.2,-10.1,8.7,x,2.5,3.7,x
CCCCCCN1C=CC=C/C1=C\C=C(C#N)C#N,-13.4,42.6*,-9.2,-0.9,-7.5,-5.2,29.0
Cc1ccc(S(=O)(=O)NC(C)(C)C)cc1C(=O)OC(C)C(=O)NC1CC1 (stereo not drawn),2.9,3.3,5.0,x,-6.1,-8.9,x
O=C(NCC(c1ccco1)N1CCCCC1)c1cccc(S(=O)(=O)Nc2ccc(F)cc2)c1 (stereo not drawn),-2.0,4.1,-7.7,x,1.2,-7.4,x
CN(C)c1ccc(NC(=O)C2C3C=CC(C3)C2C(=O)O)cc1 (stereo not drawn),8.1,51.1*,8.6,15.2,26.0,-0.1,3.7
O=C(CCN1CCN(c2ccccc2)CC1)N/N=C/c1ccc([N+](=O)[O-])o1,-1.9,55.1*,4.1,1.0,21.0,8.2,38.6
COc1ccc2c(Cl)c(-c3nnc4n3CCCCC4)sc2c1,0.6,48.1*,-18.1,-3.5,-8.3,-19.7,18.5
CC(C)(CN=C1NS(=O)(=O)c2ccccc21)CNC(=O)c1ccccc1,-0.1,0.1,-5.9,-2.0,-9.7,-6.8,x
CCCc1ccc(S(=O)(=O)N2CCN(C(C)C(=O)NCc3ccc(OC)cc3)CC2)cc1 (stereo not drawn),0.3,12.3,0.5,x,10.8,2.5,x
COCc1c(C)cc(C)c(/C=N/O)c1C,-1.2,46.8*,-0.1,-0.7,4.7,7.6,9.8
COc1ccc(N=Cc2c(O)n(-c3cccc(C)n3)c(=O)c3ccccc23)c(OC)c1,-34.2,-96.9,5.2,-4.5,-2.9,5.0,x
COc1ccc(C(CNC(=O)c2cccc(S(=O)(=O)N3CCCCC3)c2)N2CCCC2)cc1 (stereo not drawn),1.5,12.0,1.8,x,-12.9,-5.8,x
O=C(CN(C(=O)c1csnn1)c1cccc(Cl)c1)NC1CCCCC1,-0.1,1.6,2.6,-0.4,39.3,8.0,x
COc1ccc(N/C=C/c2nc(SC)nnc2C)cc1,-21.8,35.6*,-1.9,2.6,-10.5,-6.3,36.4
COc1ccc(C(=O)NCC(c2ccccc2)c2ccccc2)cc1S(=O)(=O)N1CCOCC1,-3.5,0.8,x,x,x,x,x
COc1ccc(-c2nc[nH]c2[N+](=O)[O-])cc1,2.5,49.4*,-6.7,-1.4,-6.0,0.7,17.5
CC(C)CC(N)c1csc(NC(=O)C(c2ccccc2)c2ccccc2)n1 (stereo not drawn),1.9,8.9,x,x,x,x,x
COc1ccc(NC(=O)NNc2cc(N3CCOCC3)nc(N3CCOCC3)n2)cc1,1.5,44.1*,0.6,1.2,25.1,-2.8,38.5
SMILES,SENP1 inh,SENP8 block-1,SENP7 inh,HSP90 refold inh,SENP6 inh,SENP8 block-2,SENP8 conf
CCOC(=O)c1sc(C)c2c(=O)n(CC(=O)c3ccc(Br)cc3)nnc12,0.4,40.5*,3.6,-3.1,-8.9,-6.4,17.9
CC1=NN(c2ccc(C)cc2C)C(=O)C1C(c1cccc(O)c1)C1C(=O)N(c2ccc(C)cc2C)N=C1C (stereo not drawn),3.4,60.3*,10.1,12.0,-5.3,-2.9,43.6*
CC(OC(=O)c1cc(=O)[nH]c2ccccc12)C(=O)c1ccccc1 (stereo not drawn),0.1,-161.3,-1.2,-0.8,-4.0,0.9,x
CC(C)(C)Cc1c(-c2cccc(Br)c2)nc2ccc(Cl)cn12,19.6,-49.7,x,x,x,x,x
Cc1cc(-c2cc(C)c(N)cc2C)c(C)cc1N,4.0,8.4,x,x,x,x,x
COc1ccccc1NC(=O)c1cn(C)c(=O)c2cc(OC)c(OC)cc12,0.6,41.5*,-10.1,1.4,-8.8,-6.6,63.3*
COC/C=C/C1=CC2=CC(=O)C(C)(OC(=O)c3cnc4ccccc4n3)C(=O)C2=CN1CCCOC(C)C (stereo not drawn),-22.0,43.9*,-9.5,x,9.3,-11.4,34.0
CCC(C)(C)C1CCC(=NNC(=S)Nc2ccccc2)CC1 (stereo not drawn),2.5,45.4*,4.8,5.3,-10.3,4.7,0.0
COc1cccc(C=NNC(=O)CCCC(=O)NN=Cc2cccc(OC)c2)c1,3.6,2.3,x,x,x,x,x
CCCc1[nH]n(-c2nc3ccccc3s2)c(=O)c1C=NCC(C)C,2.9,33.0,4.1,2.1,-4.5,-3.6,x
O=C(NCC1CCCO1)c1cc([N+](=O)[O-])ccc1N1CCC(Cc2ccccc2)CC1 (stereo not drawn),-11.4,11.8,-1.6,x,3.3,-2.0,x
C=CCn1c2ccccc2c(=O)c2cc(C#Cc3ccsc3)ccc21,x,x,x,1.5,x,x,x
O=C(/C(=C(\[O-])c1ccccc1)[n+]1ccc2ccccc2c1)c1ccc(Cl)cc1,0.9,46.3*,18.0,2.2,10.9,11.4,61.7*
CC(=O)OCC1OC(OC2C[C@]3(C)C(CC(O)C4C([C@](C)(CCC=C(C)C)OC5OC(CO)C(O)C(O)C5O)CC[C@]43C)[C@@]3(C)CCC(O)C(C)(C)C23)C(O[C@@H]2OC(C)C(O)C(O)C2O)C(O)C1O (stereo partly drawn),0.2,8.0,-4.2,x,-13.8,-10.9,x
CNc1ncnc(Sc2ccc(Cl)cc2)c1[N+](=O)[O-],0.8,41.6*,-0.1,5.7,-2.6,7.5,4.0
O=C(O)CCC(=O)c1ccc2c(c1)OCCO2,0.8,-4.7,5.1,11.3,2.6,-2.4,x
Cc1nnc(NC(=O)C(C)Sc2nnc(CNC(=O)c3ccccc3F)n2C)s1 (stereo not drawn),0.1,9.4,-13.4,x,-12.3,2.8,x
Cc1nc([N+](=O)[O-])c(Br)n1CC(=O)c1ccc(Cl)cc1,3.2,42.3*,5.4,2.8,7.9,6.6,11.8
CC(C)c1ccc(/C=C/C2=NNC(=O)CC2)cc1,1.1,3.2,48.3,1.5,47.7,27.2,x

# Screens from PubChem.
